In ChEMBL document CHEMBL4004783, “Penicisulfuranols A-F, Alkaloids from the Mangrove Endophytic Fungus Penicillium janthinellum HDN13-309” (J Nat Prod, 2017):
Counter-ions that a name gives are not always drawn.

Tests used:
HeLa = assay: Cytotoxicity against human HeLa cells assessed as reduction in cell viability by SRB assay; assay type: functional, cell-based
Method in brief: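 HeLa human cervical carcinoma cells; cell growth read by sulforhodamine B (SRB) method; IC50 values reported.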

HL-60 = assay: Cytotoxicity against human HL60 cells assessed as reduction in cell viability by MTT assay; assay type: functional, cell-based
Method in brief: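 HL-60 human promyelocytic leukemia cells; viability read by MTT method; IC50 values reported.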

SMILES	IC50 (HeLa) [nM]	IC50 (HL-60) [nM]
COc1cccc2c1C(=O)c1c(O)c3c(c(O)c1C2=O)C[C@@](O)(C(=O)CO)C[C@@H]3O[C@H]1C[C@H](N)[C@H](O)[C@H](C)O1 [DOXORUBICIN HYDROCHLORIDE]	500	–
COc1cccc2c1O[C@]1(C(=O)N3O[C@H]4[C@H](O)C=C[C@@H](O)[C@@]4(O)C[C@@]3(SC)C(=O)N1C)[C@@H]2SC	> 30000	> 30000
COc1ccc2c(c1OC)O[C@]1(C(=O)N3O[C@H]4[C@H](O)C=C[C@@H](O)[C@@]4(O)C[C@@]3(SC)C(=O)N1C)[C@@H]2SC	> 30000	> 30000
COc1ccc2c(c1OC)O[C@]1(C(=O)N3O[C@H]4[C@H](O)C=C[C@@H](Cl)[C@@]4(O)C[C@@]3(SC)C(=O)N1C)[C@@H]2SC	> 30000	> 30000
COc1ccc2c(c1OC)O[C@]13C(=O)N4O[C@H]5[C@H](O)C=C[C@@H](O)[C@@]5(O)C[C@@]4(SS[C@H]21)C(=O)N3C	3900	1600
COc1ccc2c(c1OC)O[C@]13C(=O)N4O[C@H]5[C@H](O)C=C[C@@H](Cl)[C@@]5(O)C[C@@]4(SS[C@H]21)C(=O)N3C	500	100
COc1ccc2c(c1OC)O[C@]13C(=O)N4O[C@H]5[C@H](O)C=C[C@@H](O)[C@@]5(O)C[C@@]4(SSS[C@H]21)C(=O)N3C	300	1200
